# Assay outcomes from PubChem.
# The list is not random: actives were taken first. Their share in the collection is about 2.8%.
# PAFAH1B3 FP inh: PAFAH1B3 enzyme inhibitors, primary screen, biochemical, fluorescence polarization, human; Platelet-activating factor acetylhydrolase IB subunit alpha1 (Homo sapiens), Q15102; inhibition, % at 3.39 µM; recombinant PAFAH1B3, FP-rhodamine probe; 0.28% of 340,000 active;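 active = inhibition above the screen-wide average of all tested compounds plus 3 SD, cut at about 25% in these data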;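 also: 0% = enzyme with DMSO only and 100% = wells lacking PAFAH1B3 protein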
# Target sequence (Q15102 whole entry, looked up): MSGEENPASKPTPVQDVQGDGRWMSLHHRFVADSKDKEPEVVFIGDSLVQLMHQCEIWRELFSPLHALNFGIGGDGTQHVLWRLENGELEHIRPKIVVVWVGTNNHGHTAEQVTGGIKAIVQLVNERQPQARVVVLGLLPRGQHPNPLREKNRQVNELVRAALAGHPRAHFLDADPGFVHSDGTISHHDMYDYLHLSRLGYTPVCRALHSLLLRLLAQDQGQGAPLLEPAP
# PAFAH2 FP inh: PAFAH2 enzyme inhibitors, primary screen, biochemical, fluorescence polarization, human; 0.99% of 340,000 active; Platelet-activating factor acetylhydrolase 2, cytoplasmic (Homo sapiens), Q99487; recombinant PAFAH2, FP-rhodamine activity probe; AID 492956, 2010; inhibition, % at 3.39 µM;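 active = inhibition above the mean over all tested compounds plus 3 SD, cut at about 30% in these data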;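 also: inhibitors block probe labeling of enzyme so polarization drops; 0% = enzyme with DMSO and 100% = wells lacking PAFAH2 protein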
# pPAFAH FP inh: pPAFAH enzyme inhibitors, primary screen, biochemical, fluorescence polarization, human; inhibition, % at 3.39 µM; Platelet-activating factor acetylhydrolase (Homo sapiens), Q13093; recombinant pPAFAH, FP-rhodamine probe fluorescence polarization; 1.5% of 330,000 active;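 active = inhibition above the mean inhibition across the screen plus 3 SD, cut at about 25% in these data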;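 also: inhibitors block binding of the rhodamine activity-based probe so polarization drops; 0% = enzyme with DMSO and 100% = wells lacking pPAFAH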
# ASAP1 inh: inhibitors of human ASAP1 ArfGAP activity, primary screen, biochemical, fluorescence polarization; AID 624377, 2012; 0.19% of 360,000 active; ASAP1-stimulated ARF1 GTP hydrolysis, GDP FP detection; inhibition, % at 16.5 µM; in the data active = inhibition above about 25%;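 also: 0% = vehicle with enzyme and substrate and 100% = no enzyme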
# PAFAH1B2 inh: PAFAH1B2 enzyme inhibitors, primary screen, biochemical, fluorescence polarization, human; Platelet-activating factor acetylhydrolase IB subunit alpha2 (Homo sapiens), P68402; recombinant PAFAH1B2, FP-rhodamine activity probe; inhibition, % at 3.39 µM; 1.2% of 340,000 active; AID 492953, 2010;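 active = inhibition above the mean of all tested compounds plus 3 SD, cut at about 24% in these data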;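 also: 0% = enzyme with DMSO and 100% = wells lacking PAFAH1B2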
# Target sequence (P68402 whole entry, looked up): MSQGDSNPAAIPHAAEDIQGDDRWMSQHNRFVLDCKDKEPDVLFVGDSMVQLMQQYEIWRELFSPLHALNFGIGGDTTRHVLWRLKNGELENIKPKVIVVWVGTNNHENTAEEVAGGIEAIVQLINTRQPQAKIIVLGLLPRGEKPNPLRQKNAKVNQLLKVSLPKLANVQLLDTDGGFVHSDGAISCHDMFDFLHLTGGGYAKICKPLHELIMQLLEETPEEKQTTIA
# ARFGAP1 inh: inhibitors of rat ARFGAP1 GAP activity, primary screen, biochemical, fluorescence polarization, GDP tracer. inhibition, % at 16.5 µM. ADP-ribosylation factor GTPase-activating protein 1 (Rattus norvegicus), Q62848. Arfgap1-stimulated ARF1 GTP hydrolysis, GDP FP detection. 0.26% of 360,000 active;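 active = inhibition above a per-plate limit, mean inhibition of low control wells plus 3 SD, cut at about 25% in these data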;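 also: 0% = DMSO wells with enzyme and 100% = wells lacking Arfgap1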
# Target sequence (Q62848 1-136 limits assumed): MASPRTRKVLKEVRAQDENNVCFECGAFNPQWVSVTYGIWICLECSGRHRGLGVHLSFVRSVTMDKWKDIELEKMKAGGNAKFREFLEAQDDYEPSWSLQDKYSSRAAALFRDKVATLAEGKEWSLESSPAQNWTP
#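 System: truncated rat Arfgap1 GAP domain / Benchmarks: high control wells lacking Arfgap1, low control full reaction with DMSO / Times: compound-enzyme preincubation 20 min, reaction 120 min, detection 60 min, 25 °C / Repeats: one replicate per compound / Also added: human ARF1(Δ1-17)-GTP substrate / Measured by: Tracer-displacement fluorescence polarization with EDTA stop, 620/688 nm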
# ARFGAP1 inh conf: ARFGAP1 inhibitor hit confirmation, biochemical, fluorescence polarization, triplicate | shares compounds with ARFGAP1 inh | ARFGAP1-stimulated ARF1 GTP hydrolysis, GDP tracer FP | 30% of 890 active | inhibition, % at 16.5 µM | AID 651608, 2012;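 active = average inhibition over triplicates above the hit cutoff set in the earlier primary screen, cut at about 25% in these data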;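 also: 0% = Arfgap1 plus ARF1-GTP with DMSO and 100% = wells lacking Arfgap1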
# * hit, by the source's call; x = no result given.
SMILES,PAFAH1B3 FP inh,PAFAH2 FP inh,pPAFAH FP inh,ASAP1 inh,PAFAH1B2 inh,ARFGAP1 inh,ARFGAP1 inh conf
CCOC(=O)CN1Cc2cccc(C(=O)O)c2C1=O,5,0,3,0,6,25*,1
COc1ccc(OC)c(-c2nnc3n2N=C(c2ccc(OC)c(OC4CCOC4)c2)CS3)c1 (centres undefined),2,7,7,-1,6,26*,-2
Clc1ccccc1C1Nc2cccc3cccc(c23)N1,9,7,12,15,0,5,x
O=C1CSc2ccc(C(=O)Nc3cccc(S(=O)(=O)Nc4ccc(Br)cc4)c3)cc2N1,-61,-74,-26,15,-33,33*,25*
COc1cccc(OC)c1C(=O)OCC(=O)NCC(C)C,0,14,3,14,8,1,x
CC(C)CNC(=O)C1(C)CCCN1Cc1ccccc1OC(F)F (centres undefined),x,x,x,0,x,0,x
O=C(CSc1nnc(SCc2cccc3ccccc23)s1)N/N=C/c1c[nH]c2ccccc12,9,-12,9,-2,26*,32*,17
COc1ccc(CN(C)C[C@@H]2OCCCC[C@H](C)Oc3ccc(NC(=O)Nc4ccc(F)cc4)cc3C(=O)N([C@H](C)CO)C[C@H]2C)cc1,x,x,x,-5,x,-3,x
CN(c1cccnc1)c1ccc(NC(=O)Cc2c[nH]c3ccccc23)cc1-c1ccc(F)c(F)c1,x,x,x,3,x,25*,6
C[C@@H]1CCCCO[C@@H](CN(C)C(=O)CCCN(C)C)[C@@H](C)CN([C@H](C)CO)C(=O)c2cc(NC(=O)CCC(F)(F)F)ccc2O1,x,x,x,-13,x,10,x
CC1(C)Cc2c(cnn2-c2ccccc2)C(=O)/C1=N\NC(=O)c1ccncc1,6,5,-2,2,1,-13,x
N#Cc1ccc(C(=O)N2CCN(c3ncccn3)CC2)cc1,-2,-3,5,-4,-2,-2,x
O=C(Nc1ccc(OC(F)(F)F)cc1)C1CCCN(C(=O)c2ccc(Cl)cc2)C1 (centres undefined),-1,-2,-2,14,12,25*,6
COc1ccc(Cl)cc1C(=O)NNC(=O)CCNC(=O)c1ccccc1,x,x,x,1,x,11,x
COc1cc(CCCN2CCNC[C@H]2Cc2cccc3ccccc23)cc(OC)c1OC,0,4,0,1,4,-4,x
COc1ccc(CNC(=O)CSc2nnc(C(F)(F)F)n2C)cc1,3,6,4,4,-3,29*,-5
Cc1cc2oc(=O)cc(CN3CCCC3)c2cc1C,x,x,x,2,x,1,x
Cc1ccc(S(=O)(=O)Nc2ccccc2C(O)c2ccccc2)cc1 (centres undefined),0,1,6,-7,22,26*,-5
Cc1c(-c2nc(N)nc(Nc3ccc(F)cc3)n2)oc2ccccc12,-2,3,-5,22,-2,33*,2
CC(C)N(Cc1nc(-c2ccc(Cl)cc2)no1)Cc1nccn1C,5,0,4,-12,5,25*,4
NS(=O)(=O)c1ccc(CNC(=S)NC2CCCC2)cc1,2,-1,0,7,7,29*,5
COc1ccc(NC(=O)c2ccc(NC(=O)COC(=O)CC(NC(=O)c3ccccc3Cl)c3ccccc3)cc2)cc1 (centres undefined),-22,-11,1,12,-14,26*,5
COc1cc2c(cc1OC)[C@@H](NC(=O)C(C)C)[C@H](OCc1ccccc1)C2,6,2,3,13,2,-6,x
Cc1c(Cl)sn(-c2ccc(Cl)cc2)c1=O,-9,-5,x,9,-7,30*,8
Cc1nn(Cc2ccc(C(=O)NN)o2)c(C)c1Cl,4,-13,-2,-6,3,2,x
SMILES,PAFAH1B3 FP inh,PAFAH2 FP inh,pPAFAH FP inh,ASAP1 inh,PAFAH1B2 inh,ARFGAP1 inh,ARFGAP1 inh conf
COc1ccc(/C=C2\SC(=S)N(CCCCCC(=O)Nc3cc(C)on3)C2=O)cc1OC,-6,0,1,14,-4,-5,x
CS(=O)(=O)ON=C1CCN(S(=O)(=O)c2ccccc2)CC1,9,0,-1,-4,6,1,x
Cc1cc(C(=O)O)n(C(C)(C)C)n1,3,-5,-1,-3,1,27*,7
CCOc1ccc(CCN2C(=S)N([C@@H](Cc3ccc(O)cc3)CN3CCC[C@@H]3CN3C(=S)NC[C@@H]3Cc3ccc(O)cc3)C[C@@H]2Cc2ccc(O)cc2)cc1,x,x,x,12,x,26*,10
COc1ccc(-c2nc3cc(NC(=O)Cc4ccc(OC)c(OC)c4)ccc3o2)cc1,3,-6,4,10,-6,25*,15
Cc1cccc(Nc2ncccc2C(=O)NCc2cccs2)c1C,4,-9,4,8,-2,26*,7
COc1ccc(O)c(/C=N/NC(=O)c2ccc(CSc3nc(C)cc(C)n3)cc2)c1,9,1,27*,13,16,30*,33*
CCc1ccc(NC(=O)C2CCCN2S(=O)(=O)c2ccc3c(c2)C(C)(C)C(=O)N3C)cc1 (centres undefined),-1,4,0,-4,5,-7,x
COc1cccc(/C=C/c2nc3c(cnn3-c3ccccc3)c(=O)[nH]2)c1,-3,0,-7,17,0,28*,5
O=c1c2ccccc2nc(/C=C/c2ccccc2)n1CCc1ccccc1,10,-4,-1,-6,11,52*,4
CCCc1cc(=O)oc2cc(OCC(=O)NCCc3c[nH]c4ccccc34)ccc12,-1,-2,1,-4,6,26*,8
CN=c1scc(-c2ccccc2F)n1/N=C/c1ccc(O)c(O)c1O,7,3,x,9,-5,4,x
O=C(NC(c1ccc(F)cc1)c1ccc2ccccc2n1)C1CCN(Cc2cccc(C(F)(F)F)c2)CC1 (centres undefined),x,x,x,-5,x,28*,14
